The sample as a whole holds a higher share of hits than the screen did.
ABCB6 inh 2: ABCB6 transporter inhibitors, primary screen, K562-ABCB6 cells, flow cytometry, MLPCN library | ATP-binding cassette sub-family B member 6 (Homo sapiens), Q9NP58 | fluorescence ratio to DMSO, % at 10 µM | K562-ABCB6 porphyrin accumulation, 1 h; hits give low values | 360,000 compounds, 0.19% hits | AID 602162, 2011;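 active = fluorescence ratio to DMSO below 75%, the collection mean minus 3 SD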;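 note: signal is porphyrin accumulated inside mitochondria; 100% equals median channel fluorescence of DMSO control wells; lower ratio means ABCB6 inhibition with less porphyrin fluorescence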
ABCB1 inh: ABCB1 efflux pump inhibitors, primary screen, cell-based, multiplex, flow cytometry, ABCG2 counter-screen. ATP-dependent translocase ABCB1 (Homo sapiens), P08183. CCRF-Adr cells, JC-1 efflux. inhibition, % at 6.6 µM. 190,000 compounds, 0.067% hits. AID 1326, 2008; in the data active = inhibition above about 40%;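 note: 0% = vehicle and 100% = reference inhibitor; higher value means more JC-1 retained so stronger ABCB1 efflux block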
ABCG2 block: ABCG2 efflux pump inhibitors, primary screen, multiplex with ABCB1, IgMXP3 cells, flow cytometry | 190,000 compounds, 0.1% hits | JC-1 efflux | inhibition, % at 6.6 µM | Broad substrate specificity ATP-binding cassette transporter ABCG2 (Homo sapiens), Q9UNQ0;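 active = inhibition above 80%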;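 note: 0% = DMSO and 100% = nicardipine control wells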
Target sequence (Q9UNQ0 whole entry, looked up): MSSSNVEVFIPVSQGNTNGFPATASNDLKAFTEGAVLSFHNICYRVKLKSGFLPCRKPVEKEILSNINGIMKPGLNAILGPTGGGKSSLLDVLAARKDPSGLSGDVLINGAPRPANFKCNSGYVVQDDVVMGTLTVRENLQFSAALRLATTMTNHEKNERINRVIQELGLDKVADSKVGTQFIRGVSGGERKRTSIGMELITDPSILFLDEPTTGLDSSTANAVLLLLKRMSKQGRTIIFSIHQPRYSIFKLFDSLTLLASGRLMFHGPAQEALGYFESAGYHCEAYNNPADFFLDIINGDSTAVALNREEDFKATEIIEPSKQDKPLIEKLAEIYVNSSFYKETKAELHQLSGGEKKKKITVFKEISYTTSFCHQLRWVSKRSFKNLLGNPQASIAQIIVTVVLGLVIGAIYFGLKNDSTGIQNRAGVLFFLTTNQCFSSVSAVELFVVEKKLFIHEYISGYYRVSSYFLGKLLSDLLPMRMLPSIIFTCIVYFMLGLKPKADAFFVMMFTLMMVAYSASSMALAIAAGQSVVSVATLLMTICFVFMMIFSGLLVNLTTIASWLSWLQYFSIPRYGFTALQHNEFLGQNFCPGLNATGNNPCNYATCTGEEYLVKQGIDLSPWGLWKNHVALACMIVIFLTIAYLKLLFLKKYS
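Incubation: cells with compound and JC-1, 10 min at 25 °C, rotating, no wash / Test system: IgMXP3 (ABCG2) plus far-red-tagged CCRF-Adr (ABCB1) cells / Compound dosing: one concentration, 6.6 µM final / Also added: JC-1 fluorescent substrate / Evaluation: efflux inhibition in percent versus controls / Detection: flow cytometry, 530 nm JC-1 signal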
FLuc act counter: FLuc activators, initial screening, artefact control for FLuc-dependent activation tests, biochemical, ATPlite luminescence | 200,000 tested, under 10 active | AID 1027, 2008 | Luciferin 4-monooxygenase (Photinus pyralis), P08659 | activation factor at 10 µM | ATPlite luciferase biochemical, 10 min; 0 = ATP-free wells, 1 = DMSO control;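 active = luciferase activation factor, scaled between plate controls, of at least 2 with compound at 10 µM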
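assay system = Luciferase/luciferin detection reagent, cell-free biochemical luciferase assay | also added = ATP substrate | times = 10 min post-reagent at room temperature | measured by = luminescence from luciferase reaction | measure = luciferase activation, seen as luminescence increase over controls | benchmarks = low control with PBS replacing ATP, high control enzyme plus ATP without compound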
FLuc inh counter: firefly luciferase enzyme inhibitors, primary screen, artefact control for luciferase-based inhibitor screens, biochemical, luminescence, ATPLite. Luciferin 4-monooxygenase (Photinus pyralis), P08659. 10 min. inhibition, % at 10 µM. 200,000 compounds, 1.5% hits. AID 1006, 2008;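 active = inhibition above about 50% when tested at 10 µM, limit read from the data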
Diaphorase act: compounds boosting diaphorase resazurin reduction – biochemical, uHTS, resorufin fluorescence, counter-screen for diaphorase-coupled primary assays, primary screen. Diaphorase/resazurin coupled assay, 16 min; hits give high values; 1 = vehicle wells, 0 = NADH-free wells. activation factor at 20 µM. 190,000 compounds, 0.005% hits. AID 1229, 2008;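 active = diaphorase activity raised at least twofold by the compound at 20 µM; inactive = activation factor below 2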
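Test system: Clostridium kluyveri diaphorase, purified enzyme. Buffer or medium: 50 mM HEPES pH 7.4 buffer plus MgCl2 and Tween 20. Also added: 0.114 mM NADH and 0.1 mM resazurin, final amounts. Dosing: compound 20 µM once, DMSO 1%. Schedule: 16 min enzyme reaction, ambient temperature. Detection: fluorescence of resorufin, 544 nm excitation, 590 nm emission.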
Numbers without * were called inactive; . = not tested or not shown.

SMILES | ABCB6 inh 2 | ABCB1 inh | ABCG2 block | FLuc act counter | FLuc inh counter | Diaphorase act
COc1ccc(S(=O)(=O)N2CCCCC2)cc1NC(=O)CSc1nnc(C2CC2)n1C | 99.0 | . | . | . | . | .
O=C(NCCc1ccccn1)c1ccc(OC(F)F)cc1 | 97.0 | 0.0 | 0.5 | 0.3 | 65.2* | 0.9
COc1cc(N/N=C/c2ccc(N(C)C)cc2)ncn1 | 100.0 | -0.1 | -0.1 | 0.1 | 86.4* | 1
COCCNC(=O)c1cc(S(=O)(=O)N(C)C2CCCCC2)ccc1Cl | 100.0 | . | . | . | . | .
O=C(NC(=S)N1CCc2ccccc21)c1ccccc1 | 106.0 | -2.4 | -17.1 | 0.5 | 51.9* | 0.8
CC(=O)c1cccc(NS(=O)(=O)c2ccc(N/C=C\C(=O)c3ccc(C)cc3)cc2)c1 | 99.0 | -0.1 | 0.1 | 1.1 | -5.8 | 1
CCCCn1c(N)c(N(CCC(C)C)C(=O)C2=NN(c3cc(C)ccc3C)C(=O)CC2)c(=O)[nH]c1=O | 99.0 | . | . | . | . | .
CC1(C)C2CC=C(/C=N/NC(=S)NCCc3ccccc3)C1C2 (centres undefined) | 91.0 | -0.6 | 5.5 | 1.1 | -8.3 | 0.9
COc1ccc(C2=NOC(C)(c3nnc(-c4ccc(Cl)cc4)o3)C2)cc1 (centres undefined) | 103.0 | . | . | . | . | .
O=C1C2C3C=CC(CC3)C2C(=O)N1/N=C/c1ccc(O)cc1 (centres undefined) | 102.0 | 0.4 | 1.7 | 0.4 | 63.0* | 0.9
Cc1ccc(C(=O)/C=C/c2ccc(F)cc2)o1 | 97.0 | 1.5 | 27.9 | 0.2 | 84.8* | 1
CCCCS(=O)(=O)/C=C\C1C2C=CC(C2)C1S(=O)(=O)CCCC (centres undefined) | 102.0 | 1.2 | 9.2 | 1 | -3.1 | 0.9
O=C1N=C(N2CCN(c3ccccc3)CC2)S/C1=C/c1ccco1 | 97.0 | . | . | . | . | .
O=C(Nc1ccc(Cl)cn1)c1ccc(Oc2ccccc2)cc1 | 98.0 | . | . | . | . | .
CCCc1sc(N/N=C/c2ccccn2)nc1-c1ccc(F)cc1 | 98.0 | -0.8 | -0.2 | 1 | -4.2 | 0.9
Cc1ccc(-c2nc(-c3cccnc3)no2)c(C)c1 | 101.0 | 0.9 | 6.8 | 0.4 | 64.9* | 1
Cc1ccc2cc3cc(C(=O)N4CCCCC4C)oc3nc2c1 (centres undefined) | 88.0 | 1.0 | 4.2 | 0.4 | 55.0* | 0.9
O=C(c1ccccc1)c1cc(-c2ccccc2)on1 | 104.0 | 0.0 | 11.4 | 0.2 | 81.1* | 1
COc1cccc(/C=C/C(=O)Nc2ccc3c(c2)OCCO3)c1OC | 99.0 | 0.1 | 0.2 | 0.1 | 92.6* | 0.9
O=C(Nc1ccc2cn[nH]c2c1)c1ccccc1F | 98.0 | -0.2 | 19.1 | 0.5 | 52.9* | 0.9
Cc1cn([C@H]2C[C@H](O)[C@@H](CNCc3cc(Br)ccc3OCc3ccccc3)O2)c(=O)[nH]c1=O | 94.0 | . | . | . | . | .
O=C1c2ccccc2C(=O)C1c1ccncc1 | 91.0 | 0.5 | 4.5 | 0.2 | 80.3* | 0.9
Cc1ccc(-c2nc3cc(C)ccc3o2)cc1 | 101.0 | 1.5 | 1.5 | 0.1 | 92.2* | 0.9
Cc1ccc(-c2cn3c(n2)SCC3)cc1 | 99.0 | -0.1 | 1.0 | 0.5 | 45.4 | 0.9
Cc1cc(C)cc(OC(=O)COc2ccccc2C)c1 | 100.0 | . | . | . | . | .
SMILES | ABCB6 inh 2 | ABCB1 inh | ABCG2 block | FLuc act counter | FLuc inh counter | Diaphorase act
O=C(/C=C/c1ccc([N+](=O)[O-])cc1)Nc1cccnc1 | 101.0 | 1.1 | 8.2 | 0.3 | 65.0* | 1
Cc1ccn2c(c1)nc(=S)n2C(=O)c1ccco1 | . | 0.3 | 1.7 | 0.1 | 93.6* | 0.9
COC(=O)c1sc2nc(C)cc(C)c2c1N | 97.0 | 0.6 | 17.0 | 1 | 3.6 | 0.8
C/C(=N/NC(=O)c1cc(C(C)C)[nH]n1)c1cccs1 | 104.0 | -1.5 | 41.4 | 0.3 | 70.3* | 1
Cc1cc(=O)n2[nH]c(-c3cccnc3)nc2n1 | . | 0.7 | 1.9 | 0.7 | 29.9 | 0.9
S=C(c1ccc(-c2ccc(Cl)cc2)o1)N1CCCCC1 | 95.0 | -0.9 | -3.2 | 0.3 | 71.3* | 0.8
COc1ccccc1NS(=O)(=O)c1cccc(NS(=O)(=O)c2cc(C(=O)O)ccc2OC)c1 | 113.0 | . | . | . | . | .
COc1ccc(C2=Nc3ccccc3OC2)cc1 | 100.0 | 0.4 | 1.2 | 0.5 | 50.6* | 0.9
Cc1ccc2c(c1)C1CN(C)CCC1N2C(=O)COc1ccc(N(C)C(=O)c2ccccc2)cc1 (centres undefined) | 103.0 | 0.2 | 2.3 | 0.9 | 5.4 | 1
O=C(CSCc1ccccc1)N=Nc1c(O)[nH]c2ccccc12 | 95.0 | 0.8 | 19.6 | 1 | -1.8 | 0.7
O=C1c2ccccc2C(=O)C1c1ccccn1 | 94.0 | . | . | . | . | .
CCCCCCCCCCCCCCCC(O)C[N+](C)(C)CCO (centres undefined) | 93.0 | . | . | . | . | .
Cc1ccc(C(=O)/C=C/Nc2ccc3c(c2)OCO3)cc1 | 96.0 | 0.4 | 3.0 | 0.2 | 79.6* | 1
O=C(NC(=S)Nc1ccc2c(c1)OCCO2)c1ccccc1 | 95.0 | 0.2 | 0.9 | 0.3 | 68.3* | 0.8
CC1CN(S(=O)(=O)c2cccc(C(=O)NCCc3ccc(S(N)(=O)=O)cc3)c2)CC(C)O1 (centres undefined) | 102.0 | . | . | . | . | .
COC(=O)c1sc2nc(-c3ccco3)ccc2c1N | 105.0 | -0.3 | -0.7 | 0.2 | 83.6* | 0.7
O=C(COc1ccccc1[N+](=O)[O-])Nc1ccc2c(c1)OCO2 | 101.0 | -0.3 | 8.0 | 0.4 | 58.3* | 0.8
CC(C)CN(C(=O)COc1ccccc1C(=O)NCc1ccccc1)C1CCS(=O)(=O)C1 (centres undefined) | 93.0 | . | . | . | . | .
Cc1[nH]n(-c2ccccc2)c(=O)c1/C=N\NC(=O)C1COc2ccccc2O1 (centres undefined) | 96.0 | 0.2 | 0.1 | 0.1 | 92.9* | 0.8
CCOc1cc(/C=N/Nc2ncnc(Cl)c2N)ccc1O | 95.0 | 0.2 | 3.2 | 0.3 | 65.1* | 0.9
O=C(NNC(=O)c1ccc([N+](=O)[O-])cc1)c1ccncc1 | 95.0 | 1.2 | 8.1 | 1 | -3.8 | 0.9
CC(C)(C)c1ccc(C(=O)Nc2ccc(Cl)cc2)cc1 | 99.0 | -0.6 | 1.4 | 0.7 | 26.4 | 1.1
CCCCS(=O)(=O)/C=C\C=C/S(=O)(=O)CCCC | 69.0* | 0.2 | 0.5 | 1.1 | -7.2 | 1
COc1ccc(-c2nc3ccccn3c2C=O)cc1 | 100.0 | 0.9 | 5.6 | 0.4 | 61.4* | 0.9
C=CCN(c1ccccc1)S(=O)(=O)c1cccc(C(=O)NC2CCN(Cc3ccccc3)CC2)c1 | 99.0 | . | . | . | . | .
Cc1cccc(NC(=O)COC(=O)CCCC2=NS(=O)(=O)c3ccccc3N2)c1 | 103.0 | . | . | . | . | .
Cc1cccc(/C=C2\CCC(=C3SCCCS3)C2=O)c1 | 101.0 | 0.0 | -0.1 | 0.1 | 92.6* | 0.8
COc1ccc2oc(C(=O)Nc3nnc(C)s3)c(C)c2c1 | 100.0 | . | . | . | . | .
CCCN1C(=O)/C(=C/c2c(NCCCOCC)nc3c(C)cccn3c2=O)SC1=S | 830.0 | 68.3* | 62.9 | 1 | 1.7 | 1.1
